Active and inactive are the calls of the source. The calls are words filed in the database; no cut-off is given here.
How the values were obtained:
[1] = system: MDA-MB-231; assay: Antiproliferative activity in human FOXD3-knockdown MDA-MB-231 cells co-silenced with shRNA of RPS6KA2 assessed as cell growth at 1 uM by CCK-8 assay; type: functional, cell-based
[2] = system: BT-474; assay: Antiproliferative activity in human FOXD3-overexpressing BT-474 cells assessed as cell growth at 1 uM by CCK-8 assay; type: functional, cell-based
[3] = system: BT-549; assay: Effect on human BRD4-knockdown BT-549 assessed as decreased luciferase activity at 1 uM for 6 hrs by Luciferase reporter assay; type: functional, cell-based
[4] = system: MDA-MB-231; assay: Induction of apoptosis in human MDA-MB-231 cells assessed as caspase-3 cleavage in the presence of osimertinib at 1 uM by Western blotting analysis; type: functional, cell-based
[5] = system: MDA-MB-231; assay: Induction of apoptosis in human MDA-MB-231 cells expressing vector control assessed as late apoptotic cells at 1 uM by Annexin V-FITC flow cytometric analysis (reference value: 2.4%); type: functional
In short: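 Stable clones (vector, RSK3-overexpressing or RPS6KA2-knockdown) treated ± JQ1 1 μM. Cells washed twice in PBS, resuspended at 1 × 10^6 cells/ml in binding buffer, stained with Annexin V-FITC and propidium iodide for 10 min at room temperature in the dark, then read by flow cytometry. Three independent experiments; one-way ANOVA.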

[6] = system: MDA-MB-231; assay: Antiproliferative activity in human JUND-knockdown MDA-MB-231 cells assessed as stronger tumor sphere formation at 1 uM by tumor sphere assay; type: functional, cell-based
[7] = system: BT-549; assay: Antiproliferative activity in human BT-549 cells assessed as cell growth in the presence of miR-548d-3p inhibitor at 1 uM by CCK-8 assay; type: functional, cell-based
In short: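 BLBC cells transfected with miR-548d-3p mimic or inhibitor, with or without JQ1; growth read by CCK-8 assay relative to DMSO-treated control, seeded at 3000/well. Triplicates, mean ± SD, one-way ANOVA.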

[8] = system: MDA-MB-231; assay: Antiproliferative activity in human MDA-MB-231 cells assessed as cell growth for 48 hrs in the presence of osimertinib at 1 uM by CCK-8 assay; type: functional, cell-based
In short: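 Cells seeded 3000/well, adhered overnight, treated with JQ1 (1 μM) with or without osimertinib (1 μM) for 48 h; growth by CCK-8 kit, normalized to DMSO-treated control; triplicates, mean ± SD, one-way ANOVA.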

[9] = system: MDA-MB-231; assay: Antitumor activity against human MDA-MB-231 cells xenografted in BALB/c nude mouse model assessed as reduction of tumor size in the presence of osimertinib at 35 mg/kg/day, sc administered every 2 days for 30 days; type: functional, organism-based; conditions: time 30.0 day
In short: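 MDA-MB-231 xenografts used 1 × 10^6 cells injected subcutaneously into female BALB/c nude mice (4–6 weeks). Animals were split into four groups (n = 7) at ~100 mm3: vehicle, osimertinib 10 mg/kg, 35 mg/kg agent, or the combination, each given every 2 days. Volume was measured by calliper as length × width²/2; tumours were weighed at end.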

[10] = system: MDA-MB-231; assay: Effect on JUND dependent RPS6KA2 transcription in human JUND-knockdown MDA-MB-231 cells assessed reduction in transcription level at 1 uM by ChIP-RT-PCR analysis; type: functional, cell-based
In short: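 ChIP-qPCR used ~1 × 10^6 cross-linked JUND-knockdown or control cells treated with DMSO or 1 μM for 6 h. Immunoprecipitated DNA was quantified by real-time PCR with primers specific to the RPS6KA2 enhancer. Non-specific primers downstream of the gene 3′ end served as control.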

[11] = system: MDA-MB-231; assay: Cytotoxicity in human RSK3-overexpressing MDA-MB-231 cells assessed as cell viability at 1 uM for 48 hrs by CellTiter-Glo luminescent cell viability assay; type: functional, cell-based
In short: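 CellTiter-Glo viability: stable overexpressing or shRNA clones (puromycin 1.0 μg/ml selection) seeded 3000 cells/well, adhered overnight, then exposed to 1 μM for 48 h. Luminescence is background-subtracted and normalised to DMSO-treated control. Triplicates, mean ± SD, one-way ANOVA. MDA-MB-231 cells are kept in DMEM and BT549 in RPMI-1640, each with 10% FBS.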

[12] = system: BT-549; assay: Induction of apoptosis in human BT-549 cells in the presence of osimertinib at 1 uM by flow cytometry analysis; type: functional, cell-based
In short: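 Cells given JQ1 and/or osimertinib, then stained with Annexin V-FITC plus propidium iodide (10 min, room temperature, dark; 1 × 10^6 cells/ml in binding buffer after two PBS washes) and analysed by flow cytometry; one-way ANOVA.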

[13] = system: BT-549; assay: Antiproliferative activity in human BT-549 cells assessed as cell growth in the presence of lapatinib at 1 uM by CellTiter-Glo luminescent cell viability assay; type: functional, cell-based
In short: (§1)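 BLBC cells seeded at 3000/well, adhered overnight, then exposed to JQ1 (1 μM) with or without an EGFR inhibitor (1 μM) for 48 h; control and RPS6KA2-shRNA clones tested. Viability by CellTiter-Glo luminescence, background-subtracted and normalized to DMSO-treated control; triplicates, mean ± SD, one-way ANOVA against JQ1 alone.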

[14] = system: BT-549; assay: Antiproliferative activity in human BT-549 cells assessed as cell growth in the presence of gefitinib at 1 uM by CellTiter-Glo luminescent cell viability assay; type: functional, cell-based; in short: as §1
[15] = system: BT-549; assay: Antiproliferative activity in human BT-549 cells assessed as cell growth inhibition for 48 hrs in the presence of […] at 1 uM by CCK-8 assay; type: functional, cell-based
[16] = system: BT-549; assay: Antiproliferative activity in human FOXD3-knockdown BT-549 cells co-silenced with shRNA of RPS6KA2 assessed as cell growth at 1 uM by CCK-8 assay; type: functional, cell-based
[17] = system: MDA-MB-231; assay: Effect of human RSK3-overexpressing MDA-MB-231 cells assessed as suppression of tumour sphere formation at 1 uM by Tumour sphere assay; type: functional, cell-based
[18] = target: T1, Transcription factor JunD (Homo sapiens) (UniProt P17535); assay: Binding affinity to JunD in human MDA-MB-231 cells assessed RPS6KA2 expression at 1 uM for 24 hrs by ChIP analysis; type: cell-based
T1 sequence (whole entry): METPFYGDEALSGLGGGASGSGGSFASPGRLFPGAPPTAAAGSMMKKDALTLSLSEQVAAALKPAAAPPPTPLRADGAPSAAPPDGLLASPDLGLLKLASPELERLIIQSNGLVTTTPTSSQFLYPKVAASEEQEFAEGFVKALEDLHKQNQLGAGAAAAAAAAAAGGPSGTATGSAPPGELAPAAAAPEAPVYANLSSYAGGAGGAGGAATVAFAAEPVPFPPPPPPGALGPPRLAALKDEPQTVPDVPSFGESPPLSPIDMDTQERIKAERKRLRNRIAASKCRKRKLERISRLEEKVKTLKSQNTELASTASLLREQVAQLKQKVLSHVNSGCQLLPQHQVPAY

[19] = system: MDA-MB-231; assay: Antiproliferative activity in human MDA-MB-231 cells assessed as cell growth in the presence of EAI045 at 1 uM by CellTiter-Glo luminescent cell viability assay; type: functional, cell-based; in short: as §1
[20] = system: BT-549; assay: Antiproliferative activity in human BT-549 cells assessed as cell growth in the presence of osimertinib at 1 uM by CellTiter-Glo luminescent cell viability assay; type: functional, cell-based; in short: as §1

Compound: Cc1sc2c(c1C)C(c1ccc(Cl)cc1)=N[C@@H](CC(=O)OC(C)(C)C)c1nnc(C)n1-2
- Activity [1]: Active
- Activity [2]: Active
- Activity [3]: Active
- Activity [4]: Active
- Activity [5]: 5.48%
- Activity [6]: Active
- Activity [7]: Active
- Activity [8]: Active
- Activity [9]: Active
- Activity [10]: Active
- Activity [11]: Active
- Activity [12]: Active
- Activity [13]: Active
- Activity [14]: Active
- Activity [15]: Active
- Activity [16]: Active
- Activity [17]: Active
- Activity [18]: Active
- Activity [19]: Active
- Activity [20]: Active

From ChEMBL document CHEMBL5674889, “Enhanced JunD/RSK3 signalling due to loss of BRD4/FOXD3/miR-548d-3p axis determines BET inhibition resistance” (2020)
